Active and inactive are the calls of the source. No cut-off for these calls is given here.
Tests used:
[1] = tested on: L-lactate dehydrogenase, skeletal muscle M4 (Oryctolagus cuniculus); experiment: Ability to inhibit skeletal muscle LDH (LDH-M4); Inactive; conditions: Muscle tissue
[2] = target: T1, Malate dehydrogenase, cytoplasmic (Sus scrofa) (UniProt P11708); experiment: Ability to inhibit cytoplasmic malate dehydrogenase; Inactive
T1 sequence (whole entry): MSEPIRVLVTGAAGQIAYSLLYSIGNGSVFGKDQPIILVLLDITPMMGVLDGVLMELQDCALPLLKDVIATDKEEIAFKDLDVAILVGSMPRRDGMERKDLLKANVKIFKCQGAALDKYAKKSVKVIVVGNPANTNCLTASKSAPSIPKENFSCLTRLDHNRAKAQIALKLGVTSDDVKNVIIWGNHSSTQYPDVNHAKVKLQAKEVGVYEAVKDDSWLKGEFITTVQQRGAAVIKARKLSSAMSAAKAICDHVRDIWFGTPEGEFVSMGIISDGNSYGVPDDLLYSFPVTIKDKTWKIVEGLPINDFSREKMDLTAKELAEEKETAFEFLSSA
Summary of the method: (§1)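 Pig heart enzyme (cytoplasmic or mitochondrial form), diluted in 0.05 M Tris pH 7.4 with 1% BSA to give 0.022–0.027 OD/min at 340 nm. Cuvette holds 0.05 M Tris pH 8.4, L-malate, NAD+ and Me2SO ± inhibitor. Equilibrated at 25 °C, then started with enzyme. Five inhibitor concentrations in triplicate; I50 from least-squares dose-response line.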

[3] = target: T2, Malate dehydrogenase, mitochondrial (Sus scrofa) (UniProt P00346); experiment: Ability to inhibit mitochondrial malate dehydrogenase; Inactive
T2 sequence (whole entry): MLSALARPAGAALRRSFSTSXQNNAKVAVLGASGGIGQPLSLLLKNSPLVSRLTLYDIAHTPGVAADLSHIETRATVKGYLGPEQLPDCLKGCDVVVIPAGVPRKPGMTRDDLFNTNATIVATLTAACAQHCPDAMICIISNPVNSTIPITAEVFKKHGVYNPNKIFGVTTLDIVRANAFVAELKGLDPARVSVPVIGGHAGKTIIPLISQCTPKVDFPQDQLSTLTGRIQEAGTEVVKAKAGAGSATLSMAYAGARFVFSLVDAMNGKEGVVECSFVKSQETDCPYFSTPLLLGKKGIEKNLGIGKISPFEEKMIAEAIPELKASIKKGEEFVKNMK
Summary of the method: as §1

O=C(O)c1cnc2cc(OCCc3ccc4ccccc4c3)ccc2c1O was tested, and the pI50 [1] was “inactive”.
O=C(O)c1cnc2cc(OCCc3ccc(Oc4ccccc4)cc3)ccc2c1O was tested, and the pI50 [1] was “inactive”.
For O=C(O)c1cnc2cc(OCCc3ccccc3)ccc2c1O, the pI50 [1] was “inactive”.
O=C(O)c1cnc2cc(OCc3ccc(Br)cc3)ccc2c1O was tested, and the pI50 [2] was “inactive” and the pI50 [1] was “inactive”.
In the case of O=C(O)c1cnc2cc(OCCOc3ccc4ccccc4c3)ccc2c1O, the pI50 [2] is reported as “inactive” and the pI50 [1] is reported as “inactive”.
For O=C(O)c1cnc2cc(F)ccc2c1O, the pI50 [1] was “inactive”.
With O=C(O)c1cnc2cc(OCc3ccccc3)ccc2c1O the pI50 [2] was “inactive” and the pI50 [1] was “inactive”.
In the case of O=C(O)c1cnc2cc(OCCOc3ccc(Br)cc3)ccc2c1O, the pI50 [2] is reported as “inactive” and the pI50 [1] is reported as “inactive”.
O=C(O)c1cnc2ccccc2c1O was tested, and the pI50 [3] was “inactive”, the pI50 [2] was “inactive” and the pI50 [1] was “inactive”.
In the case of O=C(O)c1cnc2cc(OCCOc3ccccc3)ccc2c1O, the pI50 [2] is reported as “inactive” and the pI50 [1] is reported as “inactive”.
For COc1ccc2c(O)c(C(=O)O)cnc2c1, the pI50 [3] was “inactive”, the pI50 [2] was “inactive” and the pI50 [1] was “inactive”.
With O=C(O)c1cnc2cc(OCc3ccc4ccccc4c3)ccc2c1O the pI50 [2] was “inactive” and the pI50 [1] was “inactive”.
With O=C(O)c1cnc2cc(OCc3ccc(Cl)c(Cl)c3)ccc2c1O the pI50 [2] was “inactive” and the pI50 [1] was “inactive”.
In the case of O=C(O)c1cnc2cc(OCc3cccc4ccccc34)ccc2c1O, the pI50 [2] is reported as “inactive” and the pI50 [1] is reported as “inactive”.
In the case of O=C(O)c1cnc2cc(OCc3c(Cl)c(Cl)c(Cl)c(Cl)c3Cl)ccc2c1O, the pI50 [2] is reported as “inactive” and the pI50 [1] is reported as “inactive”.
NC(=O)c1ccc2c(O)c(C(=O)O)cnc2c1 was tested, and the pI50 [1] was “inactive”.
O=C(O)c1cnc2cc(OCCOc3ccc(Oc4ccccc4)cc3)ccc2c1O was tested, and the pI50 [1] was “inactive”.
For O=C(O)c1cnc2cc(OCCOc3ccc(F)cc3)ccc2c1O, the pI50 [2] was “inactive” and the pI50 [1] was “inactive”.
With O=C(O)c1cnc2cc(OCc3ccc(F)cc3)ccc2c1O the pI50 [2] was “inactive” and the pI50 [1] was “inactive”.
In the case of O=C(O)c1cnc2cc(OCCc3ccc(F)cc3)ccc2c1O, the pI50 [2] is reported as “inactive” and the pI50 [1] is reported as “inactive”.

— ChEMBL document CHEMBL1122163, “4-hydroxyquinoline-3-carboxylic acids as inhibitors of cell respiration. 2. Quantitative structure-activity relationship of dehydrogenase enzyme and Ehrlich ascites tumor cell inhibitions” (J Med Chem, 1982)
